According to the RNAGym collection of RNA variant scans (doi:10.1126/science.aae0568):
This sample holds only a part of the variants without activity.

B1: tRNA (parent)
chain: GUUCCGUUGGCGUAAUGGUAACGCGUCUCCCUCCUAAGGAGAAGACUGCGGGUUCGAGUCCCGUACGGAACG

Variants of: B1
Assay: yeast fitness relative to wild type (ratio to wild type); higher = fitter; tRNA-Arg(CCU), competitive growth, 37 C, YPD
Procedure, shortened: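 Genotype frequency changes were the basis for Darwinian fitness relative to wild type. The frequencies came from 100-nucleotide paired-end sequencing of gene amplicons from the start population and each end population of pooled yeast strains with tRNA-Arg(CCU) gene variants at the native locus. Competition ran in YPD at 37°C for 24 hours in six replicates, genotypes needed ≥ 100 starting reads, and estimates < 0.5 were set to 0.5.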

Variant | yeast fitness
GUUCCGUUGGCGUAAUGGUAUCGCGUCUCCCUCCUAAGGAGAAGACUGGGGGUUCGAGUCCCGUACGGCACG [A21U C49G A69C] | ≤ 0.5
GUUCCGUUGGCGAAAUGGUAACGCGUCUCCCUCCAAAGGAGAAGACUGCGGGUUCGAGUCCCGUACGGAACG [U13A U35A] | 0.561
GUUCGCUUGGCGUAAUGGUAACGCGUCUCCCUCCUAAGGAGAAGACUGCGGGUCCCAAUCCCGUACGGAACG [C5G G6C U54C G56C G58A] | ≤ 0.5
GUUCCGUUGGCGUAAUGGUAACGCGUCUCCCUCCUAAGGAGAAGACUGUGGGUUCGAGUCCCGUAGGGAACG [C49U C66G] | 0.752
GUUCCGUCGGCGUAAUGGUAACGCGUUUCCAUCCUAAGGAGAAGACUGCGGGUUCAAGUCCCGUACGGAACG [U8C C27U C31A G56A] | ≤ 0.5
GUUCCGUUGGCGUAAUGGUAACGCGUCGCCCUCCUAAGGAGAAGACUGCGGGUUGGAGUCCCGUACGGAACG [U28G C55G] | ≤ 0.5
GUUUCGUUGGCGUAAUGAUAACCGGUCUCCCUCCUAAGGAGAAGAGUGCGGGUUCGAGUCCCGUAGGGAACG [C4U G18A G23C C24G C46G C66G] | ≤ 0.5
GUUCCGUUGGCGUAAUGGUAAGACGUCUCCCUCCUAAAGAGAAGACUGCGGGUUCGAGUCCCGUACGCAACG [C22G G23A G38A G68C] | 0.572
GUUCCGUUGGCGUAAUGGUAACGCGUCUCCCUCCUAGGGUGAAGACUGAGGGUUCGUGUCCCGUACGGAACG [A37G A40U C49A A57U] | ≤ 0.5
GUUCCGUUGGCGUAAUGGUGACGCGUCUCCCUCCUAAGGAGAAGACUGCGGGUUCGAGUCCCGCAGGGAACG [A20G U64C C66G] | ≤ 0.5
GUUCCGUUGGCGUUAUGGUAACGCGUCUCCCUCCUAAGGAGAAGACUGCGGGUUCGAGUCCCGUAAGGAACG [A14U C66A] | 0.508
GUUCCGUUGGCGUAAUGGUAACGCGUCUCCCUCCUAAGGAGAAGAUUGCGCGUUCGAGUCCCGUACGGAUCG [C46U G51C A70U] | 0.557
GUUCCGUUGGGGUAAUGGUAACGCGUCUCCCUCAUAAGGAGAAGACUGCGGGUUCGACUGCCGUACGGAACG [C11G C34A G58C C60G] | 0.84
GUCCCGUUGGCGUAAUGGUAACGCGUCUCCCUCCUAAGCAGAAGACUGCGGGUUCGAGUCCCGUACGGAACG [U3C G39C] | 0.695
GUUCCGUUGGCGUAAUGGUAACGCGUCUCCCUCCUAAGGAGAAGACUGCGGCUUCGUGUCCCGUACGGAACG [G52C A57U] | 0.514
GGUCAGUUGGCGUAAUGGUAACGCGUCUCCCUCCUAAGGAGAUGACUGCGGGUUCGAGUCCCGUACGGAACG [U2G C5A A43U] | 0.68
GUUCCGUUGGCGUUCUGGUAACGCGUCUCCCUCCUAAGCAGAAGACUGCGGGUUCGAGUCCCGUACGGAACG [A14U A15C G39C] | 0.546
GUUCCGUUGGCGUAAUGGUAACGCGUCUCACUCCUAAGGAGAGGACUGCGGGUUCGAGUCCCGUACGGAACG [C30A A43G] | 0.958
GUUCCGUUGGCGUAAUGGUAACGCGUCCCCCUCCUAAGGAGAAGACCGCGGGUUCGAGACCCGUAAGGAACG [U28C U47C U59A C66A] | ≤ 0.5

Variant | yeast fitness
GUUCCGUUGGCGUAAUGGUAACGCGUCUCCCUCCUAAGGAGAAGACUGCGGGUUCCGGUCCCGUACGGCACG [G56C A57G A69C] | ≤ 0.5
GUUCCGCUGGCGUAAUGGUAACGCGUCUCCCUCCUAAGGAGAAGACUGCGGGUUCUAGUCCCGUUCGCAACG [U7C G56U A65U G68C] | ≤ 0.5
GUUCCGUUGGCGGAAUGGUAACGCGUCUCCCUCCUAAGGAGAAGACUGCGGGUUCGUGUCCCGUACGGAACG [U13G A57U] | 0.6
GUUCCCUUGGCGUAAUGGAAACGCGUCUCCCUCCUAACGAGAAGACUGCGGGUUAGAGUCCCGUACGGAACG [G6C U19A G38C C55A] | ≤ 0.5
GUUCCGUUAGCGUAAUGGUAACGCGGCUCCCUCCUAAGGAGAAGACUGCGGGUUGGAGUCCCGUACGGAACG [G9A U26G C55G] | 0.57
GUUCCGUUGGCGUAAUGGUAACGCGUCUCACUCCUAAGGAGCAGACUGCGGGUUCAUGUCCCGUACGGAACG [C30A A42C G56A A57U] | 0.558
GUUCCGUUGGCGUAAUGGUGACGCGUCUCCCUCUUAAGGUGUAGACUGCGGGUUCGAGUCCCGAACGGAACG [A20G C34U A40U A42U U64A] | ≤ 0.5
GUUCUGUUGACGUAAUGGUAACGCGUCUCCCUCCUAAGGAGAAGAAUGCGGGUUCGAGUCCCGUACGGAACG [C5U G10A C46A] | ≤ 0.5
GUUCAGUUGGCGUAAUGGUAACGCGUGUCCGUCCUAAGGAGAAGACUGCGGGUUCGAGCCCCGUACGGAACG [C5A C27G C31G U59C] | ≤ 0.5
GUUCCGUUGGCGUAAUGGUAACGCGACUCCCUCCUACGGAGAAGACUGCGGGUUCGUGUCCCGUACGGAACG [U26A A37C A57U] | ≤ 0.5
GUUUCGUUGGUGUAGUGGUAACGCGUCUCCCUCUUAAGGAGAAGACUGCGGGUUCGAGUCCCGUACGGAACG [C4U C11U A15G C34U] | ≤ 0.5
GUUCCGUUGGCGUAAUGGUAACGCGUUUCCCUCCUAAGGAGAAGACUGCGGGUUCGAGUCCUGUACGGAACG [C27U C62U] | 1.01
GUUCCGUUGGCGUAAUGGUCACGCGUCUCGCUCCUAAGGAGAAGACUGCGGGUUCGAGUCCUGUACGGAACG [A20C C30G C62U] | 0.554
GUUCCGUUGGCCUAAUGGUAACGCGACUCCCUAGUAAGGAGAAGACUGCGGGUUCGAGUCCCGUACGGCACG [G12C U26A C33A C34G A69C] | ≤ 0.5
GUUCCGUUGGUGUAAUGGUAACGCGUCUCCCUCCUAAGGAGAAGACUGCGGGUUCGAGUCACGUACAGAACG [C11U C61A G67A] | 0.53
GUUCCGUUGGCGUAAUGGUAACGCGUGUCCUUCCUAAGGAGAAGACUGCGGGUUCGAGUCCCGUUCGGAUCG [C27G C31U A65U A70U] | ≤ 0.5
GUUCCGUUGCCGUAAUGGUAACGCGUCUCCCUCGUAAGGAGUAGACUGCGGGUUCGAGUCCCGUACGGACCG [G10C C34G A42U A70C] | ≤ 0.5
GUUCAGUUGGCGUAAUGGUAACGCGUCUCCCUCCUAAGGUCAAGACUGCGGGUUCGAGUCCCGUACGGAACG [C5A A40U G41C] | 0.614
GUUCCGUUGGCGUAAUGGUAAAGCGUCACCCUCCUAAGGAGAAGACUGCGGGGUCGAGUCCCGUACGGAACG [C22A U28A U53G] | ≤ 0.5
